Results as given in ChEMBL document CHEMBL1157649, “Cytotoxic 2-benzylidene-6-(nitrobenzylidene)cyclohexanones which display substantially greater toxicity for neoplasms than non-malignant cells” (Bioorg Med Chem, 2010).
The source made the active and inactive calls. The calls are words filed in the database; no cut-off is given here.

How the values were obtained:
HSC-4 [1] = test: Selectivity index, ratio of CC50 for human normal cells to CC50 for human HSC4 cells; type: functional
Method in brief: (§1)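 The index is the average CC50 toward the three normal cell types (HGF, HPC, HPLF) divided by the CC50 toward the indicated malignant line.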

HL-60 [2] = test: Induction of apoptosis in human HL60 cells assessed as caspase-3 activation; type: functional, cell-based
Method in brief: (§2)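 HL-60 and HSC-2 cells were incubated with compound for 5 h, then caspase-3 activation was measured. The positive control was UV irradiation (6 J/m²/min for 1 min) followed by 3 h incubation. Bars show mean ± SD, n = 3.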

[3] = Cytotoxicity against human HPLF cells after 24 hrs; type: cell-based; details: for CC50: hplf, 24 h
Method in brief: (§3)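 Cells (HGF gingival fibroblasts, HPC pulp cells, HPLF periodontal ligament fibroblasts, HSC-2 and HSC-4 squamous carcinoma, HL-60 promyelocytic leukemia) were exposed to graded concentrations for 24 h, up to a maximum of 400 μM. CC50 is the concentration reducing viable cell number by 50%, taken from dose–response curves. Values are from duplicate determinations differing by less than 5%.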

HL-60 [4] = test: Cytotoxicity against human HL60 cells after 24 hrs; type: functional; details: HL-60, 24 h; method in brief: as §3
HSC-2 [5] = test: Selectivity index, ratio of CC50 for human normal cells to CC50 for human HSC2 cells; type: functional; method in brief: as §1
[6] = Cytotoxicity against human HPC cells after 24 hrs; type: cell-based; details: for CC50: hpc, 24 h; method in brief: as §3
HL-60 [7] = test: Selectivity index, ratio of CC50 for human normal cells to CC50 for human HL60 cells; type: functional; method in brief: as §1
[8] = Partition coefficient, log P of the compound; type: physicochemical; details: octanol/water
HSC-2 [9] = test: Cytotoxicity against human HSC2 cells after 24 hrs; type: functional; details: HSC-2, 24 h; method in brief: as §3
HL-60 [10] = test: Induction of internucleosomal DNA fragmentation in human HL60 cells after 6 hrs; type: functional, cell-based
Method in brief: (§4)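 HL-60 and HSC-2 cells were incubated with compound for 6 h. Internucleosomal DNA fragmentation was then examined against a DNA molecular-weight marker.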

HSC-2 [11] = test: Induction of apoptosis in human HSC2 cells assessed as caspase-3 activation; type: functional, cell-based; method in brief: as §2
Mus musculus [12] = test: Toxicity in mouse assessed as induction of mortality at 30 to 300 mg/kg, ip; type: organism-based; set-up: dose 30-300 mg/kg, route intraperitoneal; details: in vivo
HSC-2 [13] = test: Induction of internucleosomal DNA fragmentation in human HSC2 cells after 6 hrs; type: functional, cell-based; method in brief: as §4
HSC-4 [14] = test: Cytotoxicity against human HSC4 cells after 24 hrs; type: functional; details: HSC-4, 24 h; method in brief: as §3
[15] = Cytotoxicity against human HGF cells after 24 hrs; type: cell-based; details: for CC50: hgf, 24 h; method in brief: as §3
Mus musculus [16] = test: Neurotoxicity in mouse assessed at 30 to 300 mg/kg, ip after 4 hrs; type: toxicity, organism-based; set-up: dose 30-300 mg/kg, route intraperitoneal; details: in vivo
Method in brief: (§5)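 Mice received 30, 100 or 300 mg/kg intraperitoneally and were examined at 0.5 and 4 h for mortality and neurological deficit, following NINDS screening protocols. Results were recorded as the number of mice showing a deficit over the number treated per dose.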

Mus musculus [17] = test: Neurotoxicity in mouse assessed at 30 to 300 mg/kg, ip after 0.5 hrs; type: toxicity, organism-based; set-up: dose 30-300 mg/kg, route intraperitoneal; details: in vivo; method in brief: as §5

SMILES | Selectivity Index (HSC-4 [1]) | Activity (HL-60 [2]) | CC50 [3] [µM] | CC50 (HL-60 [4]) [µM] | Selectivity Index (HSC-2 [5]) | CC50 [6] [µM] | Selectivity Index (HL-60 [7]) | logP [8] | CC50 (HSC-2 [9]) [µM] | Activity (HL-60 [10]) | Activity (HSC-2 [11]) | Activity (Mus musculus [12]) | Activity (HSC-2 [13]) | CC50 (HSC-4 [14]) [µM] | CC50 [15] [µM] | Activity (Mus musculus [16]) | Activity (Mus musculus [17]) | CC50 at 24 h ([3]; HPLF cells) [µM] | CC50 at 24 h ([6]; HPC cells) [µM] | CC50 at 24 h ([15]; HGF cells) [µM]
O=C1/C(=C/c2ccc(Cl)cc2)CCC/C1=C\c1ccccc1[N+](=O)[O-] | >66 | Active | > 400 | 7.6 | >108 | 400 | >53 | 5.38 | 3.7 | Active | inactive | Non-toxic | inactive | 6.1 | > 400 |  |  |  |  | 
O=C1/C(=C/c2ccccc2)CCC/C1=C\c1ccccc1[N+](=O)[O-] | 14 |  | 26 | 3.7 | 12 | 16 | 12 | 4.7 | 3.8 |  |  | Non-toxic |  | 3.2 | 93 | Non-toxic | Non-toxic |  |  | 
O=C1/C(=C/c2ccccc2)CCC/C1=C\c1ccc([N+](=O)[O-])cc1 | 28 |  | 282 | 20 | 53 | 123 | 13 | 4.93 | 4.9 |  |  | Non-toxic |  | 9.2 | 371 | Non-toxic | Non-toxic |  |  | 
COc1cc(/C=C2\CCC/C(=C\c3cccc([N+](=O)[O-])c3)C2=O)cc(OC)c1OC | >4.1 |  | > 400 | 59 | >5.2 | > 400 | >6.4 | 4.53 | 73 |  |  | Non-toxic |  | 92 | 336 | Non-toxic | Non-toxic |  |  | 
COc1ccc(/C=C2\CCC/C(=C\c3ccccc3[N+](=O)[O-])C2=O)cc1 |  |  | 386 | 26 |  | > 400 |  | 4.76 | 11 |  |  | Non-toxic |  | 24 | > 400 | Non-toxic | Non-toxic |  |  | 
COc1cc(/C=C2\CCC/C(=C\c3ccccc3[N+](=O)[O-])C2=O)cc(OC)c1OC | 8.2 |  | 79 | 3 | 9 | 35 | 18 | 4.33 | 5.9 |  |  | Non-toxic |  | 6.5 | 44 | Non-toxic | Non-toxic |  |  | 
O=C1/C(=C/c2ccc(Cl)cc2)CCC/C1=C\c1ccc([N+](=O)[O-])cc1 | 107 |  |  | 4.1 | 193 |  | 71 | 5.6 | 1.5 |  |  | Non-toxic |  | 2.7 |  | Non-toxic | Non-toxic | 332 | 345 | 191
